Measurements of several laboratories.
Protocols differ between the studies behind these lines.

| Compound | target or system | test | test system | setting | endpoint | result |
| --- | --- | --- | --- | --- | --- | --- |
| C=CC(=O)NC1CCN(c2ncc3ncnc(Nc4ccc(Oc5ccc6c(c5)ncn6C)c(C)c4)c3n2)CC1 | Panc1005 | cell growth or viability |  |  | EC50 | 0.0396 µM |
| CC(=O)N1N=C(c2ccc(NS(=O)(=O)c3ccc4oc(=O)ccc4c3)cc2)CC1c1ccc(Br)cc1 (stereo not shown) | Toxoplasma gondii | parasite growth, fluorescence | HS27 | 96 h, intracellular | IC50 | < 3.91 µg/mL |
| COC1=CC(=O)c2ccccc2C1=O | Candida tropicalis | microbial growth, broth dilution | ATCC13803 | 24 h | MIC | 12.5 µg/mL |
| COc1cc(Cc2cnc(N)nc2N)cc(OC)c1OC | Toxoplasma gondii | parasite growth, fluorescence | HS27 | 96 h, intracellular | IC50 | 11.8 µg/mL |
| Cc1c(C(=O)O)ccc2c3n(nc12)[C@@H]1[C@H](C3)N(CC2CC2)[C@@]2(C(=O)Nc3cc(Cl)ccc32)[C@H]1c1cccc(Cl)c1F | UACC-812 | cell growth or viability |  |  | GI50 | 0.00119 µM |
| COc1cccc(/C=N/N2C(=O)c3ccccc3NC2c2cccc(OC)c2O)c1O (stereo not shown) | Mycolicibacterium smegmatis | microbial growth, broth dilution | ATCC700084 | 72 h | MIC | > 256 µg/mL |
| Cc1cc(/C=C/C#N)cc(C)c1Nc1ccnc(Nc2ccc(C#N)cc2)n1 | SUNE1 | cell growth or viability, MTT |  | 48 h | IC50 | 19.1 µM |
| NNC(=O)c1ccncc1 | Mycolicibacterium smegmatis | microbial growth, broth dilution | ATCC700084 |  | MIC | 117 µM |
| COc1cc2nc(N3CCN(C(=O)C4COc5ccccc5O4)CC3)nc(N)c2cc1OC (stereo not shown) | SUNE1 | cell growth or viability, MTT |  | 48 h | IC50 | 8.89 µM |
| C[C@@H]1[C@H](O)[C@@H](C)/C=C/C=C/C=C/C=C/C=C/C=C/C=C/[C@H](O[C@@H]2O[C@H](C)[C@@H](O)[C@H](N)[C@@H]2O)C[C@@H]2O[C@](O)(C[C@@H](O)C[C@@H](O)[C@H](O)CC[C@@H](O)C[C@@H](O)CC(=O)O[C@H]1C)C[C@H](O)[C@H]2C(=O)O | Candida tropicalis | microbial growth, broth dilution | ATCC13803 | 24 h | MIC | 4 µg/mL |
